The term IC50 denotes the midpoint of a concentration-inhibition curve. Broadly, the GI50 is the concentration that inhibits growth by half. Read a high GI50 as lower sensitivity of the cells.

The source made the active and inactive calls. No cut-off for these calls is given here.

System in the first experiment: not listed separately
Put plainly: Inhibition of Wnt/beta-Catenin signaling (unknown origin) expressed in recombinant human Wnt-3a-induced Wnt-HEK293 cells incubated for 24 hrs by luciferase reporter gene assay. Format: cell-based.
Settings: not given
Put shortly: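 Stably transfected Wnt-HEK293 cells, 2000/well in DMEM + 10% FBS, incubated overnight at 37 °C. Compounds pin-transferred, then recombinant human Wnt-3a added (200 ng/mL stock); unstimulated control wells received medium. After 24 h at 37 °C, ONE-Glo luminescence read after 30 min at room temperature; CellTiter-Fluor viability read in parallel. IC50 reported as mean ± SD of three independent experiments.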
A general note: A reporter such as luciferase makes a cellular process visible.
For the compound `Cc1c(C(=O)Nc2ccc3ccccc3n2)cnn1-c1ccc(F)cc1F`, the IC50 turned out to be 16 nM.

On to `CCc1c(C(=O)Nc2ccc3ccccc3n2)cnn1-c1ccccc1`, for which the IC50 is 1.7 nM.

For the compound `Cc1cc(/C=C/c2ccc3cc(N(C)C)ccc3[n+]2C)c(C)n1-c1ccccc1` [PYRVINIUM], the half-maximal inhibitory concentration (IC50) is 750 nM. Turning to `CN(C)c1c(C(=O)Nc2ccc3ccccc3n2)cnn1-c1ccccc1`, the IC50 is 6 nM. Same read-out and setting: next, `O=C(Nc1ccc2ccccc2n1)c1cnn(-c2ccccc2)c1Br`: 3.7 nM; `CCc1ccccc1-n1ncc(C(=O)Nc2cc3ccccc3cn2)c1C`: more than 1000 nM. Consider `CCc1ccccc1-n1ncc(C(=O)Nc2ccc3ccccc3n2)c1C`, for which the IC50 turned out to be 1.2 nM. On to `CC(C)c1c(C(=O)Nc2ccc3ccccc3n2)cnn1-c1ccccc1`, for which the concentration for half-maximal inhibition (IC50) worked out at 15 nM. Same read-out and setting: in the case of `O=C(Nc1ccc2ccccc2n1)c1nn(-c2ccccc2)c2c1CCCC2` it was 260 nM. Consider `Cc1ccccc1-n1nc(C(=O)Nc2ccc3ccccc3n2)cc1C`, for which the IC50 worked out at 250 nM. The same measure, in the same setting: next, `CCc1ccccc1-n1ncc(C(=O)Nc2ccc3ccccc3c2)c1C`: more than 1000 nM; `Cc1cccnc1-n1ncc(C(=O)Nc2ccc3ccccc3n2)c1C`: 2.2 nM; `Oc1nc(-c2ccc(C(F)(F)F)cc2)nc2c1CSCC2`: 450 nM. The same measure, in the same setting: in the case of `O=C(Nc1ccc2ccccc2n1)c1cnn(-c2ccccc2)c1Cl` it was 29 nM; in that of `Cc1c(C(=O)Nc2ccc3ccccc3n2)cnn1-c1cccc(Cl)c1F`, 14 nM; in that of `Cc1c(C(=O)Nc2ccc3ccccc3n2)cnn1-c1c(F)cccc1Br`, 3.2 nM. With `Cc1c(C(=O)Nc2ccc3ccccc3n2)cnn1-c1ccccc1`, the IC50 stood at 2.2 nM. Take `CCc1ccccc1-n1nc(C(=O)Nc2ccc3ccccc3n2)cc1C`: the IC50 was 67 nM. Take `Cc1cc(C(=O)Nc2ccc3ccccc3n2)nn1-c1ccccc1`: the IC50 came to 637 nM. For the compound `Cc1ccc(C)c(-n2ncc(C(=O)Nc3ccc4ccccc4n3)c2C)c1`, the IC50 turned out to be 14 nM. The same measure, in the same setting: next, `Cc1c(C(=O)Nc2ccc3ccccc3n2)cnn1-c1c(F)cccc1F`: 1.6 nM; `Cc1cccc(C)c1-n1ncc(C(=O)Nc2ccc3ccccc3n2)c1C`: 26 nM; `O=C(Nc1ccc2ccccc2n1)c1nn(-c2ccccc2)c2c1CCC2`: 140 nM. With `Cc1c(C(=O)Nc2ccc3ccccc3n2)cnn1-c1ccccc1F`, the IC50 is 0.92 nM. As to `CCc1ccccc1-n1ncc(C(=O)Nc2cccc(C)n2)c1C`, the IC50 was found to be 380 nM.

The species named for the next experiment is Homo sapiens. Kind of experiment: Potency index, ratio of IC50 for pyrvinium to test compound for inhibition of Wnt/beta-Catenin signaling (unknown origin) expressed in recombinant human Wnt-3a-induced Wnt-HEK293 cells incubated for 24 hrs by luciferase reporter gene assay. The class given is cell-based.
Settings: not given
Take `Cc1c(C(=O)Nc2ccc3ccccc3n2)cnn1-c1ccccc1`: the Ratio IC50 was more than 300.

A further experiment is filed under the species Homo sapiens. Kind of experiment: Potency index, ratio of IC50 for XAV939 to test compound for inhibition of Wnt/beta-Catenin signaling (unknown origin) expressed in recombinant human Wnt-3a-induced Wnt-HEK293 cells incubated for 24 hrs by luciferase reporter gene assay.
Settings: not given
Format: cell-based.
`Cc1c(C(=O)Nc2ccc3ccccc3n2)cnn1-c1ccccc1`: the Ratio IC50 was more than 200.

A further experiment deals with SW480. Kind of experiment: Growth inhibition of human SW480 cells at 50 uM by Cell-titer-fluor reagent based assay relative to control. The class given is functional. Conditions: read-out: GI.
Consider `CCc1ccccc1-n1ncc(C(=O)Nc2ccc3ccccc3n2)c1C`, for which the inhibition of growth at 50 µM is more than 50%.

For the compound `CC(C)c1c(C(=O)Nc2ccc3ccccc3n2)cnn1-c1ccccc1`, the inhibition of growth at 50 µM is more than 50%. `Cc1c(C(=O)Nc2ccc3ccccc3n2)cnn1-c1cccc(Cl)c1F`: the inhibition of growth at 50 µM was more than 50%. On the same count and under the same terms, next, `Cc1c(C(=O)Nc2ccc3ccccc3n2)cnn1-c1c(F)cccc1Br`: more than 50%; `Cc1c(C(=O)Nc2ccc3ccccc3n2)cnn1-c1ccccc1`: more than 50%. `Cc1ccc(C)c(-n2ncc(C(=O)Nc3ccc4ccccc4n3)c2C)c1`: the inhibition of growth at 50 µM was more than 50%.

On to `Cc1cccc(C)c1-n1ncc(C(=O)Nc2ccc3ccccc3n2)c1C`, for which the inhibition of growth at 50 µM is more than 50%. Take `Cc1c(C(=O)Nc2ccc3ccccc3n2)cnn1-c1ccccc1F`: the inhibition of growth at 50 µM is more than 50%.

A further experiment relates to SW480. Put plainly: Growth inhibition of human SW480 cells by Cell-titer-fluor reagent based assay.
Settings: not given
The class given is functional.
Regarding `Cc1cc(/C=C/c2ccc3cc(N(C)C)ccc3[n+]2C)c(C)n1-c1ccccc1` [PYRVINIUM], it took 3.7 µM to inhibit growth by half (GI50). Consider `CCc1ccccc1-n1ncc(C(=O)Nc2ccc3ccccc3n2)c1C`, for which the GI50 came out at 9.7 µM. Same read-out and setting: in the case of `CC(C)c1c(C(=O)Nc2ccc3ccccc3n2)cnn1-c1ccccc1` it was 17.3 µM; in that of `Oc1nc(-c2ccc(C(F)(F)F)cc2)nc2c1CSCC2`, more than 50 µM.

`Cc1c(C(=O)Nc2ccc3ccccc3n2)cnn1-c1cccc(Cl)c1F` displayed a GI50 of 9 µM. With `Cc1c(C(=O)Nc2ccc3ccccc3n2)cnn1-c1c(F)cccc1Br`, the GI50 stood at 3.9 µM. On to `Cc1c(C(=O)Nc2ccc3ccccc3n2)cnn1-c1ccccc1`, for which halving of growth (GI50) required 23.9 µM. The compound `Cc1ccc(C)c(-n2ncc(C(=O)Nc3ccc4ccccc4n3)c2C)c1` came in with a GI50 of 24.6 µM. For the compound `Cc1cccc(C)c1-n1ncc(C(=O)Nc2ccc3ccccc3n2)c1C`, growth was halved (GI50) at 7.2 µM. Compound `Cc1c(C(=O)Nc2ccc3ccccc3n2)cnn1-c1ccccc1F` came in with a GI50 of 33.3 µM.

The next experiment is filed under the species Homo sapiens. Put plainly: Inhibition of Wnt/beta-Catenin signaling (unknown origin) expressed in recombinant human Wnt-3a-induced Wnt-HEK293 cells assessed as increase in beta-catenin degradation at 1 uM by Western blot analysis. Format: cell-based.
Settings: not given
On the technique in general: In western blotting, separated proteins are transferred to a membrane and probed.
As for `Cc1cc(/C=C/c2ccc3cc(N(C)C)ccc3[n+]2C)c(C)n1-c1ccccc1` [PYRVINIUM], the inhibition entry is “Active”. As to `Cc1ccccc1-n1nnc(C(=O)Nc2ccc3ccccc3n2)c1C`, the inhibition result was “Active”.

Another experiment addresses AMP-activated protein kinase, AMPK (Homo sapiens) (UniProt P54646+O43741+P54619+Q9UGJ0+Q9Y478+Q13131+Q9UGI9). Put plainly: Activation of AMPK in HEK293 cells over-expressing Axin-1 assessed as increase in AMPK phosphorylation at T172 residue at 10 uM incubated for 24 hrs by Western blot analysis. Format: cell-based.
Settings: not given
As to `Cc1ccccc1-n1nnc(C(=O)Nc2ccc3ccccc3n2)c1C`, the outcome was Active.

Values taken from ChEMBL document CHEMBL4414663, “Pyrazole-4-Carboxamide (YW2065): A Therapeutic Candidate for Colorectal Cancer via Dual Activities of Wnt/β-Catenin Signaling Inhibition and AMP-Activated Protein Kinase (AMPK) Activation” (J Med Chem, 2019).
